≈ marks a conversion by molar mass, not a printed value.
Columns and labels:
[1] = Inhibition of 12-O-tetradecanoylphorbol 13-acetate-induced transformation of mouse JB6 cells after 14 days by soft agar assay; type: functional, cell-based
[2] = Cytotoxicity against mouse JB6 cells after 3 days by trypan blue staining; type: cell-based; details: JB6, 72 h
Method in brief: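 JB6 cells at 1×10^4 cells/mL were preincubated 24 h, then exposed to a range of test-compound concentrations for 3 days. Trypsinized cells were mixed with 0.4% trypan blue, and percent viability was scored microscopically.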

[3] = Ratio of IC50 for mouse JB6 cells to IC50 for inhibition of 12-O-tetradecanoylphorbol 13-acetate-induced transformation of mouse JB6 cells
Method in brief: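 Ratio of two IC50s. The first is trypan blue cytotoxicity: JB6 cells, 24 h preincubation, 3-day exposure. The second is soft-agar transformation: TPA-sensitive P+ JB6 cells in 0.5% agar with TPA plus compound, triplicate wells, 14 days at 37 °C. Colonies of ≥15 cells were counted in three 0.25 cm² areas. Frequency is relative to TPA and 0.1% DMSO controls.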

IC50 [1] | SMILES | IC50 [2] | Ratio IC50 [3]
> 4 µg/mL | COc1ccc([C@@H]2OC[C@@H]3[C@H]2CO[C@@H]3c2cc(OC)c(OC)c(OC)c2)cc1OC |  | 
> 4 µg/mL | COc1cc([C@@H]2c3c(cc4c(c3OC)OCO4)[C@H](OC(C)=O)[C@H]3COC(=O)[C@@H]23)cc(OC)c1OC |  | 
> 4 µg/mL | COc1cc(C[C@H]2C(=O)OC[C@@H]2Cc2cc(OC)c3c(c2)OCO3)cc(OC)c1OC |  | 
> 4 µg/mL | COc1cc([C@H]2OC[C@H]3[C@@H]2CO[C@@H]3c2cc(OC)c(OC)c(OC)c2)cc(OC)c1OC |  | 
> 4 µg/mL | COc1cc2c(cc1OC)C(=O)N(C)CC2 |  | 
> 4 µg/mL | COc1cc([C@@H]2OC[C@@H]3C(=O)OC[C@@H]32)cc(OC)c1OC [CARUILIGNAN C] |  | 
> 4 µg/mL | COc1cc([C@@H]2OC[C@H]3[C@@H]2CO[C@H]3c2cc(OC)c3c(c2)OCO3)cc(OC)c1OC [DIASESARTEMIN] |  | 
0.4 µg/mL (≈ 0.896 µM) | COc1cc([C@H]2OC[C@H]3[C@@H]2CO[C@H]3c2cc(OC)c(OC)c(OC)c2)cc(OC)c1OC [EPIYANGAMBIN] | 5.7 µg/mL (≈ 12.8 µM) | 10

SMILES | IC50 [1] | IC50 [2] | Ratio IC50 [3]
COc1cc([C@@H]2c3cc4c(cc3[C@H](OC(C)=O)[C@H]3COC(=O)[C@@H]23)OCO4)cc(OC)c1OC | 0.15 µg/mL (≈ 0.329 µM) | 1.2 µg/mL (≈ 2.63 µM) | 10
COc1cc(C[C@H]2C(=O)OC[C@@H]2Cc2ccc3c(c2)OCO3)cc(OC)c1OC | > 4 µg/mL |  | 
